Calls of active or inactive are those of the source. The calls are words filed in the database; no cut-off is given here.
Columns and labels:
[1] = target: T1, Protein deacetylase HDAC6 (Homo sapiens, UniProt Q9UBN7); assay: Inhibition of recombinant full length C-terminal FLAG-tagged human HDAC6 expressed in baculovirus infected Sf9 cells using Boc-Lys(Ac)-AMC as substrate preincubated for 15 mins followed by substrate addition and measured after 60 mins by fluorescence based assay
T1 sequence (Q9UBN7 whole entry): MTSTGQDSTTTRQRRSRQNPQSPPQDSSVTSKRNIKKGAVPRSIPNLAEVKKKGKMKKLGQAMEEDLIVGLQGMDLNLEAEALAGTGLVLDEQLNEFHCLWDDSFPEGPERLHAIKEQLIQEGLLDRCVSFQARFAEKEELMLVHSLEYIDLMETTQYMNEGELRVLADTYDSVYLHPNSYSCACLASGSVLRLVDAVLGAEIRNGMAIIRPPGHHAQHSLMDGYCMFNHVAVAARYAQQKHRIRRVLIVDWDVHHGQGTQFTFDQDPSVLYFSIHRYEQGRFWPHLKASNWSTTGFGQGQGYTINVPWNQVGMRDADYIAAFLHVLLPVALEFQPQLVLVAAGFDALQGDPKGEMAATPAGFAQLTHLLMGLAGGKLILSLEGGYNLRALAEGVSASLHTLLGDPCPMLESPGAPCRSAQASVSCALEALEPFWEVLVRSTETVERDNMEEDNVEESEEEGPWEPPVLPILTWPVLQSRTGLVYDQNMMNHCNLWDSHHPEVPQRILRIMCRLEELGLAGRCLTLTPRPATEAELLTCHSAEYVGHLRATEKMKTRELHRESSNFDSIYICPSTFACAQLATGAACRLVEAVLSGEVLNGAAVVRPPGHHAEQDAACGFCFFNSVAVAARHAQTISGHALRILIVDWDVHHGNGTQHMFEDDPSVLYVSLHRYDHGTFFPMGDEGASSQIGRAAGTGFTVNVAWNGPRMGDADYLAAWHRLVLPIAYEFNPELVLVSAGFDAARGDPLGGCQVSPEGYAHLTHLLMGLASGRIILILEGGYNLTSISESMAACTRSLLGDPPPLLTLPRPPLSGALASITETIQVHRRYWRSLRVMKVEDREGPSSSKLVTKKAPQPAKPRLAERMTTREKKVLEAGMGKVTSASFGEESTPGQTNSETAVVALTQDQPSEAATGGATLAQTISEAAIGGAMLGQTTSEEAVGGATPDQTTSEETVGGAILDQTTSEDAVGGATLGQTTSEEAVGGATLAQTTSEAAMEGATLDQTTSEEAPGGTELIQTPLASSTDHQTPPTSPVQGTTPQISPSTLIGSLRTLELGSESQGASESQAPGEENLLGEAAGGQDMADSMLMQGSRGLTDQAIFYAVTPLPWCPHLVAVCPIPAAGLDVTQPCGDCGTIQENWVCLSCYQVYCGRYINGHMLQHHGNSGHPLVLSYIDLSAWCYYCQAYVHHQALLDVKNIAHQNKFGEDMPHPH

[2] = target: Histone deacetylase 3/Nuclear receptor corepressor 2 (HDAC3/NCoR2) (Homo sapiens, UniProt O15379); assay: Inhibition of C-terminal His-tagged recombinant human HDAC3 (1 to 428 residues)/N-terminal GST-tagged recombinant human NCoR2 (395 to 489 residues) co-expressed in baculovirus infected Sf9 cells using Boc-Lys(Ac)-AMC as substrate preincubated for 15 mins followed by substrate addition and measured after 60 mins by fluorescence based assay
Histone deacetylase 3/Nuclear receptor corepressor 2 (HDAC3/NCoR2), sequence (O15379 whole entry, the tested form may be a part): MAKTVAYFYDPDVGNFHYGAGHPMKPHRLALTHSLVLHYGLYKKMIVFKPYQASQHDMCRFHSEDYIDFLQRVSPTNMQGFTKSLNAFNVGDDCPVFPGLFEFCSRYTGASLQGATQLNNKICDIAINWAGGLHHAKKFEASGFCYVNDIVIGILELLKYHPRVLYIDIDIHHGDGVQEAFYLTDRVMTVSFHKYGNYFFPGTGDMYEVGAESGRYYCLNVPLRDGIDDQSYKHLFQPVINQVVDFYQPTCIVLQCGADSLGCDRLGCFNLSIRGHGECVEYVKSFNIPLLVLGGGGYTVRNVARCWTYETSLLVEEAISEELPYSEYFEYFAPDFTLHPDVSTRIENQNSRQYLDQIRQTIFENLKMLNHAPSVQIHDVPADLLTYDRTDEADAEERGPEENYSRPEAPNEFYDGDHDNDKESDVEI
Histone deacetylase 3/Nuclear receptor corepressor 2 (HDAC3/NCoR2), sequence (Q9Y618 whole entry, further chain, the tested form may be a part): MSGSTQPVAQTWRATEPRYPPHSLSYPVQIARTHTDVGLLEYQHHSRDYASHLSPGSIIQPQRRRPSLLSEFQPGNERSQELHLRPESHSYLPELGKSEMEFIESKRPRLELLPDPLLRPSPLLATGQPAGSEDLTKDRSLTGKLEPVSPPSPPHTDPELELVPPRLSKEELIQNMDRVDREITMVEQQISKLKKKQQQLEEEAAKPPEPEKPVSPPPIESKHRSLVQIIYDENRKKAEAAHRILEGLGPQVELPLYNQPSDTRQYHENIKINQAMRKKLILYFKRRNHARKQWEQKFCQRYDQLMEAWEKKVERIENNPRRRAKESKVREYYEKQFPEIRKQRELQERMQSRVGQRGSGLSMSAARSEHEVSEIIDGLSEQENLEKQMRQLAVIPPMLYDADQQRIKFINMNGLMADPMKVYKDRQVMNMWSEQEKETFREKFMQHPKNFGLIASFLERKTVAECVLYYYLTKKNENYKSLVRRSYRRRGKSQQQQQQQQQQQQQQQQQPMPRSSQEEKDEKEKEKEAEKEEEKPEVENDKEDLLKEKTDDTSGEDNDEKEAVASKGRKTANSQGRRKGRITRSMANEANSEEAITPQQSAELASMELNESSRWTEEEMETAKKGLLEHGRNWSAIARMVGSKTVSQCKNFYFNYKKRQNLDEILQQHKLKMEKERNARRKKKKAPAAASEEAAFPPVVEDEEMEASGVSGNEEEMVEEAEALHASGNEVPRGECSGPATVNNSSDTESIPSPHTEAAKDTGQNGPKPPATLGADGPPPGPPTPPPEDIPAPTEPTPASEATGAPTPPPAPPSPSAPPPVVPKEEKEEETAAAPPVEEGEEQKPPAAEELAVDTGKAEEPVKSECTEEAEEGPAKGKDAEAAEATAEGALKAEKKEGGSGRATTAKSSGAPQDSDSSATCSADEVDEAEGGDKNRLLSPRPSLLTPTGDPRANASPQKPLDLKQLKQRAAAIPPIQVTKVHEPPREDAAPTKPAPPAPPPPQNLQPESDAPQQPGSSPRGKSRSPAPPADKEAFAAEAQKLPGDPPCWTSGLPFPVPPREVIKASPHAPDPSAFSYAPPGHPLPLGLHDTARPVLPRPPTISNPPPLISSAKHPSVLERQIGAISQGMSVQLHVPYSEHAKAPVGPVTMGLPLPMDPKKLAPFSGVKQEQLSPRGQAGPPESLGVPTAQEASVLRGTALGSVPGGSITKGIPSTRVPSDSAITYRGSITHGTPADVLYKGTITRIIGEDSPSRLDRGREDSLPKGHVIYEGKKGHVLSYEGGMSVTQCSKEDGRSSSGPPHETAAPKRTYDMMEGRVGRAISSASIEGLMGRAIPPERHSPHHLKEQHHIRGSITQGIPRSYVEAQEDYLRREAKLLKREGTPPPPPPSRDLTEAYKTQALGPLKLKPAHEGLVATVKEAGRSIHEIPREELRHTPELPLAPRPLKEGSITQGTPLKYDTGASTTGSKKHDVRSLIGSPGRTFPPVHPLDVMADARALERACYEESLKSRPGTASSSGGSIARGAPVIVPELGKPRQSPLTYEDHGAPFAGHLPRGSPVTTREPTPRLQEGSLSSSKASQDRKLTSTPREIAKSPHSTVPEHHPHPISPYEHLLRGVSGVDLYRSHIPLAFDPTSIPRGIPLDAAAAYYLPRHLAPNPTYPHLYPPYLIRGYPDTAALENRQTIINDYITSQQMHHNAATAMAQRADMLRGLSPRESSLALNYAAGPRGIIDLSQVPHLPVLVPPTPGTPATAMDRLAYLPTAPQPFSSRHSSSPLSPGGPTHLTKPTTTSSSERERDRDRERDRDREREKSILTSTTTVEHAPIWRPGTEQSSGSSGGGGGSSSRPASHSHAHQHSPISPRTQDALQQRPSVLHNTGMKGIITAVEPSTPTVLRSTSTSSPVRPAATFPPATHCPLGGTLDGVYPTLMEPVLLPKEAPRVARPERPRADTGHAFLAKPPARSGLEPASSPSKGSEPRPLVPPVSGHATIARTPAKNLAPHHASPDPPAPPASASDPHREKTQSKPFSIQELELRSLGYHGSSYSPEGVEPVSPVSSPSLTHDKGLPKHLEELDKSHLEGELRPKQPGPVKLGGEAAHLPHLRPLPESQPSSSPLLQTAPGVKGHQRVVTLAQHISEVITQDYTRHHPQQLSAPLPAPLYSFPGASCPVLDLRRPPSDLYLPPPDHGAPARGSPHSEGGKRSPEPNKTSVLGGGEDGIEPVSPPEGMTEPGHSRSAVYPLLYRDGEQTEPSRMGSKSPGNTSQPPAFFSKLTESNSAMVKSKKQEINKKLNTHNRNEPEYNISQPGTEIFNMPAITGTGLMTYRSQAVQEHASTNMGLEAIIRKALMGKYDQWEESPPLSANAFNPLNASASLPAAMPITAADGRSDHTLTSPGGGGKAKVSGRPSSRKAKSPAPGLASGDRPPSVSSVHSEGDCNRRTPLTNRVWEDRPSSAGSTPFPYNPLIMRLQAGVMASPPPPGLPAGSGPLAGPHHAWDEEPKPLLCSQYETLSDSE

Histone deacetylase 2 [3] = target: T2, Histone deacetylase 2 (Homo sapiens, UniProt Q92769); assay: Inhibition of recombinant full length C-terminal FLAG-tagged human HDAC2 expressed in baculovirus infected Sf9 cells using Boc-Lys(Ac)-AMC as substrate preincubated for 15 mins followed by substrate addition and measured after 60 mins by fluorescence based assay
T2 sequence (Q92769 whole entry): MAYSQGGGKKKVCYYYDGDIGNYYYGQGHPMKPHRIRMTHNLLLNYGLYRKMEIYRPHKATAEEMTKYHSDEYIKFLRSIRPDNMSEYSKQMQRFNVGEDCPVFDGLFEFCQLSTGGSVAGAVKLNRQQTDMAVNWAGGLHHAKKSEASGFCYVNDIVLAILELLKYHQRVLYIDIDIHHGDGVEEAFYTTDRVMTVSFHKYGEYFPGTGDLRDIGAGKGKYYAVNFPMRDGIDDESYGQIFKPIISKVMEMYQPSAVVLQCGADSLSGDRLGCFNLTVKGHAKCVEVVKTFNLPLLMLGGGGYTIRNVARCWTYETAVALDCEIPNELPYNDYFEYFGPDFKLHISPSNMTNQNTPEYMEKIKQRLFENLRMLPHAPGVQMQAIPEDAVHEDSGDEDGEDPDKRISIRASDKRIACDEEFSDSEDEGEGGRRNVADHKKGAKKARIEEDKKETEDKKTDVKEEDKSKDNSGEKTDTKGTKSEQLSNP

Histone deacetylase 1 [4] = target: T3, Histone deacetylase 1 (Homo sapiens, UniProt Q13547); assay: Inhibition of recombinant full length C-terminal FLAG/His-tagged human HDAC1 expressed in baculovirus infected Sf9 cells using Boc-Lys(Ac)-AMC as substrate preincubated for 15 mins followed by substrate addition and measured after 60 mins by fluorescence based assay
T3 sequence (Q13547 whole entry): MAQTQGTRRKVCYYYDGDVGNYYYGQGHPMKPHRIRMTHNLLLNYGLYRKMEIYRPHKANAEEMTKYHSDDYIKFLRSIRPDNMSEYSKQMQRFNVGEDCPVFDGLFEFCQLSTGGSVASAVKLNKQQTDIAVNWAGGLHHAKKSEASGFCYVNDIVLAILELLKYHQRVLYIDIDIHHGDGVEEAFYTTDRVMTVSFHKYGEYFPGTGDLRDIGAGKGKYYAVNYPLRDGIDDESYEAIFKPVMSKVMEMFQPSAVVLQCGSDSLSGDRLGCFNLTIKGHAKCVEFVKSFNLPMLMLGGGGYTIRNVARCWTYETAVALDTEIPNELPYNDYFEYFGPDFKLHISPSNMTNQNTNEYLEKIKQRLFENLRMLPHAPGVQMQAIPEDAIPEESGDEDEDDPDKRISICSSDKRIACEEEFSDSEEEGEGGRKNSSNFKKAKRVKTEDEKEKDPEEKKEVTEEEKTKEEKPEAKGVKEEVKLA

HL-60 [5] = assay: Growth inhibition of human HL-60 cells after 72 hrs by trypan blue dye based assay; format: functional; settings: for GI50: Homo sapiens, HL-60
Procedure, shortened: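 HL-60 leukemia cells were exposed to compound for 72 h. Growth inhibition is reported as IG50 (half the growth inhibition concentration), as means plus SD of three independent experiments.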

[6] = Toxicity in mouse LL/2 cells inoculated C57BL/6J mouse assessed as effect on body weight by measuring end body weight at 25 mg/kg, ip administered for 12 days and measured for every 2 days (reference value: 18.1 +/- 0.2 g); format: organism-based; settings: in vivo, 288 h, time 12 day
[7] = Toxicity in mouse LL/2 cells inoculated C57BL/6J mouse assessed as effect on body weight by measuring initial body weight at 25 mg/kg, ip administered for 12 days measured for every 2 days (reference value: 18.4 +/- 0.4 g); format: organism-based; settings: in vivo, 288 h, time 12 day
[8] = Antitumor activity against mouse LL/2 cells inoculated in C57BL/6J mouse assessed as reduction of tumor weight at 25 mg/kg, ip administered for 12 days measured at day 14 (reference value: 0.98 +/- 0.07 g); format: functional, Lewis lung carcinoma; settings: time 12 day
Histone deacetylase 2 [9] = target: T2, Histone deacetylase 2; assay: Inhibition of HDAC2 in human HL-60 cells assessed as increase in Ac-H3 level at 20 uM incubated for 24 hrs by Western blot analysis; format: cell-based
Procedure, shortened: (§1)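 Compound given to HL-60 cells for 24 h at the stated concentrations, then lysed. Acetyl-histone H3 and acetyl-α-tubulin levels were read by Western blot, with total H3, α-tubulin or β-actin as references.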

[10] = target: Histone deacetylase 3 (Homo sapiens) (UniProt O15379); assay: Inhibition of HDAC3 in human HL-60 cells assessed as increase in Ac-H3 level at 20 uM incubated for 24 hrs by Western blot analysis; format: cell-based; procedure, shortened: as §1
Histone deacetylase 3 (Homo sapiens), sequence (O15379 whole entry): as the sequence (O15379 whole entry, the tested form may be a part) above

Histone deacetylase 1 [11] = target: T3, Histone deacetylase 1; assay: Inhibition of HDAC1 in human HL-60 cells assessed as increase in Ac-H3 level at 20 uM incubated for 24 hrs by Western blot analysis; format: cell-based; procedure, shortened: as §1
HL-60 [12] = assay: Induction of apoptosis in human HL-60 cells assessed as necrotic cells at 20 uM incubated for 24 hrs by propidium iodide and annexin-V FITC staining based FACS analysis (reference value: 0.5 %); format: functional
HL-60 [13] = assay: Induction of apoptosis in human HL-60 cells assessed as late apoptotic cells at 20 uM incubated for 24 hrs by propidium iodide and annexin-V FITC staining based FACS analysis (reference value: 3.7 %); format: functional
HL-60 [14] = assay: Induction of apoptosis in human HL-60 cells assessed as early apoptotic cells at 20 uM incubated for 24 hrs by propidium iodide and annexin-V FITC staining based FACS analysis (reference value: […]); format: functional
HL-60 [15] = assay: Induction of apoptosis in human HL-60 cells assessed as viable cells at 20 uM incubated for 24 hrs by propidium iodide and annexin-V FITC staining based FACS analysis (reference value: 93.9 %); format: functional; settings: read-out: Activity

Structure (SMILES) | IC50 [1] [µM] | IC50 [2] [µM] | IC50 (Histone deacetylase 2 [3]) [µM] | IC50 (Histone deacetylase 1 [4]) [µM] | inhibition (Histone deacetylase 2 [9]) | inhibition [10] | inhibition (Histone deacetylase 1 [11]) | GI50 (HL-60 [5]) [µM] | IG50 (HL-60 [5]) [µM] | Activity [6] [g] | Activity [7] [g] | Activity [8] [g] | Activity (HL-60 [12]) [%] | Activity (HL-60 [13]) [%] | Activity (HL-60 [14]) [%] | viability at 20 µM (HL-60 [15]) [%]
O=C(CCCCCCC(=O)Nc1ccccc1)NO [VORINOSTAT] |  |  |  |  |  |  |  |  |  | 18.1 | 17.9 | 0.55 |  |  |  | 
CCCNC(=O)/C(Cc1ccc(O)c(Br)c1)=N/O | > 10 | > 10 | > 10 | > 10 | inactive | inactive | inactive | 13.5 |  |  |  |  | 0.2 | 2.5 | 1.8 | 95.5
O=C(NCCO)/C(Cc1ccc(O)c(Br)c1)=N/O | > 10 | > 10 | > 10 | > 10 | inactive | inactive | inactive | 20 |  |  |  |  | 0.1 | 3.7 | 1.7 | 94.4
CCCCNC(=O)/C(Cc1ccc(O)c(Br)c1)=N/O | > 10 | > 10 | > 10 | > 10 |  |  |  | 36 |  |  |  |  |  |  |  | 
O=C(O)CCNC(=O)/C(Cc1ccc(O)c(Br)c1)=N/O | > 10 | > 10 | > 10 | > 10 | inactive | inactive | inactive | 11.8 |  |  |  |  | 0.2 | 3.4 | 2.2 | 94.2
Nc1ccccc1NC(=O)CCNC(=O)/C(Cc1ccc(O)c(Br)c1)=N/O | > 10 | > 10 | > 10 | > 10 |  |  |  |  | >40 |  |  |  |  |  |  | 
O=C(CCCNC(=O)/C(Cc1ccc(O)c(Br)c1)=N/O)NO | > 10 | > 10 | > 10 | 1.01 |  |  |  |  | >40 |  |  |  |  |  |  | 

Now from value to molecule, other results behind:

IC50 [1] [µM] | IC50 [2] [µM] | IC50 (Histone deacetylase 2 [3]) [µM] | IC50 (Histone deacetylase 1 [4]) [µM] | inhibition (Histone deacetylase 2 [9]) | inhibition [10] | inhibition (Histone deacetylase 1 [11]) | GI50 (HL-60 [5]) [µM] | Structure (SMILES) | IG50 (HL-60 [5]) [µM] | Activity [6] [g] | Activity [7] [g] | Activity [8] [g] | Activity (HL-60 [12]) [%] | Activity (HL-60 [13]) [%] | Activity (HL-60 [14]) [%] | viability at 20 µM (HL-60 [15]) [%]
1.29 | 0.249 | > 10 | 0.436 |  |  |  |  | O=C(CCCCNC(=O)/C(Cc1ccc(O)c(Br)c1)=N/O)NO | >40 |  |  |  |  |  |  | 
> 10 | 1.83 | > 10 | > 10 |  |  |  |  | Nc1ccccc1NC(=O)CCCNC(=O)/C(Cc1ccc(O)c(Br)c1)=N/O | >40 |  |  |  |  |  |  | 
> 10 | 1.43 | 9.76 | > 10 |  |  |  |  | Nc1ccccc1NC(=O)CCCCNC(=O)/C(Cc1ccc(O)c(Br)c1)=N/O | >40 |  |  |  |  |  |  | 
> 10 | > 10 | > 10 | > 10 |  |  |  |  | Nc1ccccc1NC(=O)CNC(=O)/C(Cc1ccc(O)c(Br)c1)=N/O | >40 |  |  |  |  |  |  | 
> 10 | 1.23 | 9.21 | 2.93 |  |  |  |  | O=C(CNC(=O)/C(Cc1ccc(O)c(Br)c1)=N/O)NO | >40 |  |  |  |  |  |  | 
